Results published in ChEMBL document CHEMBL1129545, “Synthesis and evaluation of the antiproliferative effects of 1-O-hexadecyl-2-O-methyl-3-O-(2'-acetamido-2'-deoxy-beta-D- glucopyranosyl)-sn-glycerol and 1-O-hexadecyl-2-O-methyl-3-0- (2'-amino-2'-deoxy-beta-D-glucopyranosyl)-sn-glycerol on epithelial cancer cell growth” (J Med Chem, 1996).

Experiments:
Format in all cases: functional, cell-based
OVCAR-3 [1] = experiment: Inhibitory activity against OVCAR-3 epithelial Cancer cell line at the concentration 0-30 uM for 48 hr; settings: Homo sapiens, OVCAR-3, 48 h
In short: (§1)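 OVCAR-3 ovarian adenocarcinoma cells in RPMI 1640 with 20% FBS and 10 μg/mL insulin, in 24-well plates. At log phase, medium was replaced with drug-containing medium (0–30 μM, serial dilution of ethanol stocks) for 48 h. Increase in cell number was counted on a Coulter counter relative to drug-free wells, and IC50 was taken as 50% inhibition.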

A-427 = experiment: Inhibitory activity against A427 epithelial Cancer cell line at the concentration 0-30 uM for 48 hr; settings: Homo sapiens, A-427, 48 h
In short: (§2)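 Human lines from frozen ATCC stocks: A549 in Ham's F-12, T84 in 1:1 F-12/DMEM, MCF-7 and A427 in DMEM, with 10% FBS. Log-phase cells in 24-well plates had medium replaced with drug-containing medium (0–30 μM, serial dilution of ethanol stocks) for 48 h. Coulter counts of cell increase as percent of drug-free controls; IC50 for 50% inhibition; means of eight determinations.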

A549 = experiment: Inhibitory activity against A549 epithelial Cancer cell line at the concentration 0-30 uM for 48 hr; settings: Homo sapiens, A549, 48 h; in short: as §2
T84 = experiment: Inhibitory activity against T84 epithelial Cancer cell line at the concentration 0-30 uM for 48 hr; settings: Homo sapiens, T84, 48 h; in short: as §2
MCF7 = experiment: Inhibitory activity against MCF-7 epithelial Cancer cell line at the concentration 0-30 uM for 48 hr; settings: Homo sapiens, MCF7, 48 h; in short: as §2
OVCAR-3 [2] = experiment: Inhibitory activity against OVCAR-3 cell growth; settings: Homo sapiens; in short: as §1

| SMILES | IC50 (OVCAR-3 [1]) [µM] | IC50 (A-427) [µM] | IC50 (A549) [µM] | IC50 (T84) [µM] | IC50 (MCF7) [µM] | IC50 (OVCAR-3 [2]) [µM] |
| --- | --- | --- | --- | --- | --- | --- |
| CCCCCCCCCCCCCCCCOC[C@H](CO[C@H]1O[C@@H](CO)[C@H](O)[C@@H](O)[C@@H]1NC(C)=O)OC | 12 | 24.5 | 9 | > 30 | 17 |  |
| CCCCCCCCCCCCCCCCOC[C@H](CO[C@H]1O[C@@H](CO)[C@H](O)[C@@H](O)[C@@H]1N)OC | 4 | 7 | 8.3 | 12.2 | 6.5 |  |
| CCCCCCCCCCCCCCCCOP(=O)([O-])OCC[N+](C)(C)C [MILTEFOSINE] |  |  |  |  |  | > 30 |
